Results: PubChem BioAssay AID617 (SRMLSC, 2007)

What follows are compounds tested on E. coli BW25113 ΔtolC growth inhibition, OD615 (assay: growth inhibitors of E. coli tolC mutant, dose response, strain BW25113 ΔtolC::kan (AID 617)).
How it was run: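 Test system: E. coli BW25113 ΔtolC::kan bacteria / Buffer or medium: kanamycin-containing LB broth, 50 µg/mL / Compound: serial dilution series of compound / Incubation: bacterial growth with compound for 20 h, 37 °C / Measured by: OD615 / Read-out basis: growth-inhibition IC50 from four-parameter logistic curve, bounds set to 0% and 100%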
With Cc1cc(N2CCN(C(c3ccccc3)c3ccccc3)CC2)n2ncnc2n1 the IC50 was 26.6 µM. Compound O=c1n(Cc2ccc(Cl)cc2)c2sc3c(c2c2ncnn12)CCCC3 has an IC50 of 7.35 µM. Compound COc1ccc(NC(=O)N2CCCC(c3nc(-c4ccc(C(C)C)cc4)no3)C2)cc1 (stereo unspecified) has an IC50 of 16.9 µM. CCOC(=O)c1cnc(-n2nc(C)cc2C)nc1NCc1ccccc1 was tested, and the IC50 was 0.68 µM. Work on Oc1c(CN2CCCCC2)cc(COCc2ccccc2)c2cccnc12 yielded an IC50 of 13.2 µM. Work on C=C(C)COc1ccc(-c2[nH]ncc2Oc2ccccc2OC)c(O)c1 yielded an IC50 of 5.72 µM. COC(=O)c1[nH]c2ccc(C)cc2c1NS(=O)(=O)c1ccc(F)c(C)c1 gave an IC50 of 1.75 µM. With COc1ccccc1-c1noc(CCC(=O)Nc2cccc(C(F)(F)F)c2)n1 the IC50 was 15.9 µM. In the case of O=C(O)CCCC(=O)N1CCc2cc(S(=O)(=O)N3CCc4ccccc43)ccc21, the IC50 is reported as 10.7 µM. With Cc1cccc(-c2nc(CS(=O)CC(=O)NCCCSC3CCCCC3)c(C)o2)c1 (stereo unspecified) the IC50 was 10.1 µM. Compound O=C(COC(=O)c1ccc(Oc2ccccc2)cc1)Nc1nnc(-c2ccccc2)o1 has an IC50 of 0.96 µM. In the case of CC(=Nc1ccc(O)cc1)c1sc2ccccc2c1O, the IC50 is reported as 0.89 µM. For O=C(CCCSc1nc(-c2ccco2)cc(C(F)(F)F)n1)Nc1ccc2c(c1)OCO2, the IC50 was 4.61 µM. CN1C(=O)C2(OCC(COc3ccc(Cl)cc3)O2)c2ccccc21 (stereo unspecified) gave an IC50 of 11.1 µM. In the case of CC1CCN(S(=O)(=O)c2cccc(C(=O)NCc3cccs3)c2)CC1, the IC50 is reported as 33.4 µM. O=C(CSc1ncc(-c2ccc(F)cc2)n1Cc1ccco1)Nc1ccc2c(c1)OCO2 showed an IC50 of 7.29 µM. Compound Cc1ccc(-c2nnc(SCC(=O)N3CC(C)CC(C)C3)o2)cc1C (stereo unspecified) has an IC50 of 12.9 µM. CC(C)(C)NC(=O)C(c1ccco1)N(C(=O)Cn1nnc(-c2ccc(F)cc2)n1)c1cccc(F)c1 (stereo unspecified) showed an IC50 of 20.9 µM. CC(C)OCCCNc1ncnc2c1[nH]c1ccc(F)cc12 showed an IC50 of 7.21 µM. In the case of Cc1c(C(=O)OC2CCCC2C)[nH]c2c1C(=O)CCC2 (stereo unspecified), the IC50 is reported as 0.38 µM. Fc1ccc(-c2cc(C(F)(F)F)nc(NCC3CCCO3)n2)cc1 (stereo unspecified) gave an IC50 of 20.7 µM. With CCCCCC/C(=N/O)c1ccccn1 the IC50 was 3.15 µM. Work on CCOC(=O)c1cc(CC)sc1NC(=O)Cc1ccsc1 yielded an IC50 of 10.3 µM. Compound O=C(COc1ccccc1)Nc1ccccc1N1CCCCC1 has an IC50 of 25.6 µM. CCOC(=O)Cc1csc(NC(=O)c2csc3c2CCCC3)n1 showed an IC50 of 16.4 µM. Work on COc1cccc(-c2csc(N3CCN(C(=O)C4CCCCC4)CC3)n2)c1 yielded an IC50 of 16.8 µM. With c1ccc(-c2oc3ncnc(NCCCn4ccnc4)c3c2-c2ccccc2)cc1 the IC50 was 6.05 µM. Compound c1csc(-c2noc(COc3ccc4c(c3)CCCC4)n2)c1 has an IC50 of 18.4 µM. Compound Cc1ccc2[nH]c(=O)c(CN(Cc3nnnn3Cc3ccccc3)C3CCCC3)cc2c1 has an IC50 of 53.3 µM. Compound O=C(Nc1ccn(Cc2ccc(Cl)cc2)n1)c1ccc2c(c1)OCO2 has an IC50 of 7.31 µM. Cc1ccc(Cl)cc1N1CCN(Cc2nnnn2Cc2ccco2)CC1 was tested, and the IC50 was 17.6 µM. For CC1CCN(C(=O)c2ccc(COc3ccccc3Cl)o2)CC1, the IC50 was 11.1 µM. O=C(Oc1ccccc1)c1cc2ccccc2o1 was tested, and the IC50 was 23.1 µM. With c1coc(CN(Cc2cccs2)Cc2nnnn2C2CCCCC2)c1 the IC50 was 19.6 µM. With CCCCc1ccc(C2C(C#N)=C(N)SC(N)=C2C#N)s1 the IC50 was 13.8 µM. With CC(C)c1ccc(-c2nnn(Cc3nc4ccccc4s3)n2)cc1 the IC50 was 22.8 µM. N#C/C(=C\c1cccs1)Sc1nc2ccccc2s1 gave an IC50 of 9.02 µM. CC(C)C(c1nnnn1C1CCCC1)N1c2ccccc2CC1C (stereo unspecified) showed an IC50 of 20.8 µM. In the case of CN1CCCN(C(=O)Cc2c(Cl)cccc2Cl)c2nc3ccccc3nc21, the IC50 is reported as 13.1 µM. For O=c1[nH]c(NCCCO)nc2c1C1(CCCC1)Cc1ccccc1-2, the IC50 was 8.77 µM. Cn1c(CSc2nc3ccccc3s2)nc2ccccc21 was tested, and the IC50 was 22.4 µM. OC(COc1ccc2ccccc2c1Br)Cn1ccnc1 (stereo unspecified) gave an IC50 of 7.54 µM. Work on Cc1ccc(CN2C(=O)NC(=O)C3(Cc4c(nc5ccccn5c4=O)N4CCCCCC43)C2=O)cc1 (stereo unspecified) yielded an IC50 of 22.2 µM. Cc1cc(N2CCCCCC2)nc(-c2ccccc2O)n1 was tested, and the IC50 was 13.6 µM. S=C(c1ccc(-c2ccc(Cl)c(Cl)c2)o1)N1CCOCC1 was tested, and the IC50 was 11.2 µM. CCOc1ccc(N(CC(=O)Nc2cccc(OC)c2)S(=O)(=O)c2c(C)noc2C)cc1 showed an IC50 of 22.8 µM. Work on CCCCCCn1c2c(c(=N)c3c1CCC3)CCC2 yielded an IC50 of 10.2 µM. O=C(CCCOc1ccc(Cl)cc1Cl)N1CCN(c2ccccn2)CC1 showed an IC50 of 6.04 µM. For COc1ccc(C/C(O)=C(\C#N)c2nc3ccccc3s2)cc1, the IC50 was 5.12 µM. With c1ccc2oc(SCc3nc4ccccc4s3)nc2c1 the IC50 was 29.1 µM. Cc1cccc(-c2noc(CN(C(=O)c3ccc(Br)o3)C(C)C)n2)c1 gave an IC50 of 11.8 µM. Cc1nc(N2CCN(c3ccccc3)CC2)nc2c1C(=O)CCC2 showed an IC50 of 26.6 µM. CCNc1nc(NC(C)C)nc(N(C#N)CCOc2ccc(Cl)cc2Cl)n1 gave an IC50 of 6.64 µM. In the case of O=C(Nc1nc(-c2ccccc2)ns1)c1cccs1, the IC50 is reported as 28.4 µM. With COc1ccc(-c2cc(C(=O)N3CCCc4ccccc43)no2)cc1 the IC50 was 20.5 µM. COc1ccc(-c2[nH]ncc2-c2ccc3c(c2)OCCO3)c(O)c1 gave an IC50 of 15.9 µM.
